Measurements gathered from unrelated publications.
Each line is one published result; the experiments were not run side by side.
Target: Vascular endothelial growth factor receptor 1 (FLT1, Homo sapiens, UniProt P17948)

`CN(C)c1nccc(-c2cnn3ncccc23)n1` gave a remaining binding of 100% (binding; 1 µM).
For `CCOC(=O)c1cc2cc(-c3cc(C(=O)NCc4ccc(C(=O)O)cc4)nn3C)ccc2[nH]1`, the remaining binding was 97% (cell-free assay, competition with immobilised ligand; 0.1 µM).
`C[C@@H]1CCN(c2nccc(-c3cnn4ncccc34)n2)C1` has a remaining binding of 100% (binding; 1 µM).
With `O=C(NCCCN1CCOCC1)c1ccc(Nc2nccc(-c3cc4ccccc4s3)n2)cc1` the remaining binding was 70% (binding, competition with immobilised ligand; 1 µM).
The remaining binding of `COc1ncc2cc3ccccc3nc2c1C#N` is reported as 95% (cell-free assay, competition with immobilised ligand; 5 µM).
With `COc1cnc(Nc2cccc(S(N)(=O)=O)c2)nc1N1CCN(c2ccccc2)CC1` the remaining binding was 97% (binding, competition with immobilised ligand; 1 µM).
The remaining binding of `Cc1cc(NC(=O)c2cccc(S(F)(F)(F)(F)F)c2)cc(-n2ccn3nc(-c4cccnc4)cc23)c1` is reported as 100% (cell-free assay, competition with immobilised ligand; 1 µM).
With `CN(CCCC(F)(F)F)c1nccc(-c2cnn3ncccc23)n1` the remaining binding was 100% (binding; 1 µM).
The remaining binding of `CN([C@@H]1CCc2c(CC(=O)O)c3cc(S(C)(=O)=O)ccc3n2C1)S(=O)(=O)c1ccc(F)cc1` is reported as 88% (cell-free assay, competition with immobilised ligand; 1 µM).
With `O=C(Nc1c[nH]nc1C(=O)NC1CCNCC1)c1cc(F)cc(F)c1` the remaining binding was 63% (binding, competition with immobilised ligand; 1 µM).
With `CN(C(=O)c1ccccc1)c1cc(N(C)c2ccc3c(c2)CCc2ccc(C(=O)NCCN4CCOCC4)cc2C3=O)ccc1F` the remaining binding was 85% (cell-free assay, competition with immobilised ligand; 1 µM).
For `COc1ccnn2ncc(-c3ccnc(N(C)C)n3)c12`, the remaining binding was 100% (binding; 1 µM).
The remaining binding of `CCN(CC)CCCCNc1ncc2cc(-c3cc(OC)cc(OC)c3)c(NC(=O)NC(C)(C)C)nc2n1` is reported as 8% (cell-free assay, competition with immobilised ligand; 1 µM).
`c1cnn2ncc(-c3ccnc(N4CCC45COC5)n3)c2c1` has a remaining binding of 87% (binding; 1 µM).
`O=C(c1ccc(Nc2ncc(Cl)c(-c3cc4ccccc4s3)n2)cc1)N1CCC(N2CCCC2)CC1` has a remaining binding of 6.2% (binding, competition with immobilised ligand; 1 µM).
With `Nc1ncc2c(n1)-c1c([nH]c3ccc(C#CC4CC4)cc13)CCCC2` the remaining binding was 91% (binding, competition with immobilised ligand; 1 µM).
`CCC(=O)N[C@H]1CC[C@@H](C(=O)N(C)c2ccc(-c3nc4ccccc4o3)cc2)C1` gave a remaining binding of 98% (cell-free assay, competition with immobilised ligand; 1 µM).
The remaining binding of `N[C@@H]1CCN(c2nccc(-c3cnn4ncccc34)n2)C1` is reported as 100% (binding; 1 µM).
`CC1=C(C#N)[C@@H](c2ccc3[nH]nc(C)c3c2)C(C#N)=C(c2ccc(Cl)cc2)N1` gave a remaining binding of 100% (cell-free assay, competition with immobilised ligand; 1 µM).
`O=C(c1ccc(Nc2nccc(-c3cc4ccccc4s3)n2)cc1)N1CCC(N2CCCC2)CC1` has a remaining binding of 46% (binding, competition with immobilised ligand; 1 µM).
`O=C(NCc1ncc(C(F)(F)F)cc1Cl)c1ccc2c(c1)C1(CCS(=O)(=O)CC1)[C@@H](C1CC1)N2S(=O)(=O)c1ccc(F)cc1` gave a remaining binding of 82% (cell-free assay, competition with immobilised ligand; 1 µM).
The remaining binding of `COc1cnc(Nc2cccc(S(N)(=O)=O)c2)nc1N1CCN(c2ccccc2)C(=O)C1` is reported as 98% (binding, competition with immobilised ligand; 1 µM).
